According to ChEMBL document CHEMBL5678818, “Discovery of potent SOS1 inhibitors that block RAS activation via disruption of the RAS-SOS1 interaction” (Proc Natl Acad Sci U S A, 2019):
“And” between values parts separate entries of the source, which are not always exact repeats. Equal entries are not always repeated.

What was measured:
[1] = molecular target: RAC-gamma serine/threonine-protein kinase (Homo sapiens) (UniProt Q9Y243); experiment: Inhibition of AKT3 (unknown origin) assessed as residual activity at 1000 nM by KINOMEscan analysis relative to control
Chain of RAC-gamma serine/threonine-protein kinase (Homo sapiens) (Q9Y243 whole entry): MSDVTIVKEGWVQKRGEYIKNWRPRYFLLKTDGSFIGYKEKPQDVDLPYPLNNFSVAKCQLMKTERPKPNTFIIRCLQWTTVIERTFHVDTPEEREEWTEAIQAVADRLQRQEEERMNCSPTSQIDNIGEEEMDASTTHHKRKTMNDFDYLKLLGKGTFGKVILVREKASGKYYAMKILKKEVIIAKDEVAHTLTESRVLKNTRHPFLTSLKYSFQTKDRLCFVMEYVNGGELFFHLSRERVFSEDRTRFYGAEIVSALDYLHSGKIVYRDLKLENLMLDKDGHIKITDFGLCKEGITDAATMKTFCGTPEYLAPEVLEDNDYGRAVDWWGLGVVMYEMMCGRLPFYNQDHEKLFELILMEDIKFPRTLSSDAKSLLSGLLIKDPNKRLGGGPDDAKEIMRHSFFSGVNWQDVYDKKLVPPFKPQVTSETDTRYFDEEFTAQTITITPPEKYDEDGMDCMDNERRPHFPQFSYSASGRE

[2] = system: ALK tyrosine kinase receptor (Homo sapiens), Q9UM73 [L1196M]; experiment: Inhibition of ALK L1196M mutant (unknown origin) assessed as residual activity at 1000 nM by KINOMEscan analysis relative to control
Chain of ALK tyrosine kinase receptor (Homo sapiens), Q9UM73 [L1196M] (Q9UM73 whole entry L1196M, looked up): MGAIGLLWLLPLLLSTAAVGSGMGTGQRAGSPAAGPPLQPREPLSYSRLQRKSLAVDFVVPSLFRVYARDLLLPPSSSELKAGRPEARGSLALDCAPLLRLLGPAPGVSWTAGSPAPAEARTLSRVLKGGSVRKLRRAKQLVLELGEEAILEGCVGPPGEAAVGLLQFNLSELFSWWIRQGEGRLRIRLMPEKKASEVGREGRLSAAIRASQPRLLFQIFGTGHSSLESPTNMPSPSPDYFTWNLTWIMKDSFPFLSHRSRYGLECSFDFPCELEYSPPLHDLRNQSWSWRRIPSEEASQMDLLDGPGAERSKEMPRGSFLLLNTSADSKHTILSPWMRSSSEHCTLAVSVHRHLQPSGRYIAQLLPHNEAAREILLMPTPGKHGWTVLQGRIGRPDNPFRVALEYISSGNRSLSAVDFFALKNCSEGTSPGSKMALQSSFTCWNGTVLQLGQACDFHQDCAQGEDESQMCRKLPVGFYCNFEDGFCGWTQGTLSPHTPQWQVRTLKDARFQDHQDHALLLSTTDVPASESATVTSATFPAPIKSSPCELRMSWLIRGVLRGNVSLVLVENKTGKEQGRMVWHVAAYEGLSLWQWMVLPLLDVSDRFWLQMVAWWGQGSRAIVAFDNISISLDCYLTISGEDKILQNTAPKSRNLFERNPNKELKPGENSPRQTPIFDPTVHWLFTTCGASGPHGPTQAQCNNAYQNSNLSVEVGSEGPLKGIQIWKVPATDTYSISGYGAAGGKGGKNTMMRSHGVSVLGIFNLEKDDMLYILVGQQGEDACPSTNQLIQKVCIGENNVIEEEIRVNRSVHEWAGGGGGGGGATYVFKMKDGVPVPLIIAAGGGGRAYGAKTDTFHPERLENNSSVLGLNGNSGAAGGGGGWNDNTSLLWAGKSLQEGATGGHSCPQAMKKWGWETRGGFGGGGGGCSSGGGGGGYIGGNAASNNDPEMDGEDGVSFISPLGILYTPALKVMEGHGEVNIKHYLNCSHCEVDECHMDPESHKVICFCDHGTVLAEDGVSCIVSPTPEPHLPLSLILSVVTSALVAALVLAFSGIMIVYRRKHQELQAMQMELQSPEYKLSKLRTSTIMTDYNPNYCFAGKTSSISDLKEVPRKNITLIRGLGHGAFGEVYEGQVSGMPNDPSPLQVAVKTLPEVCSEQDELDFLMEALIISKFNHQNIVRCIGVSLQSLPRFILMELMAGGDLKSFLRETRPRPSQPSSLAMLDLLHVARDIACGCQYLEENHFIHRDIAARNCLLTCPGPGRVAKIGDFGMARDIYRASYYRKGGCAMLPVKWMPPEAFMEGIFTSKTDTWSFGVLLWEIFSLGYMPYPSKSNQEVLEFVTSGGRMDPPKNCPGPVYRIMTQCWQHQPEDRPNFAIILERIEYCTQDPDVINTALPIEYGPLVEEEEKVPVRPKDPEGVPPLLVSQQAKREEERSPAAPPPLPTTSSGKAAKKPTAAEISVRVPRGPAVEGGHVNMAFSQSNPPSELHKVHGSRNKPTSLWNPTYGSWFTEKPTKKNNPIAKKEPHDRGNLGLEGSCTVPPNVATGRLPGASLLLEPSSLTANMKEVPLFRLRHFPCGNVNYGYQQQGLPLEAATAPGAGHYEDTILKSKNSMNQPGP

[3] = molecular target: T1, MAP kinase-activated protein kinase 5 (Homo sapiens) (UniProt Q8IW41); experiment: Inhibition of MAPKAPK5 (unknown origin) assessed as residual activity at 1000 nM by KINOMEscan analysis relative to control
T1 sequence (whole entry): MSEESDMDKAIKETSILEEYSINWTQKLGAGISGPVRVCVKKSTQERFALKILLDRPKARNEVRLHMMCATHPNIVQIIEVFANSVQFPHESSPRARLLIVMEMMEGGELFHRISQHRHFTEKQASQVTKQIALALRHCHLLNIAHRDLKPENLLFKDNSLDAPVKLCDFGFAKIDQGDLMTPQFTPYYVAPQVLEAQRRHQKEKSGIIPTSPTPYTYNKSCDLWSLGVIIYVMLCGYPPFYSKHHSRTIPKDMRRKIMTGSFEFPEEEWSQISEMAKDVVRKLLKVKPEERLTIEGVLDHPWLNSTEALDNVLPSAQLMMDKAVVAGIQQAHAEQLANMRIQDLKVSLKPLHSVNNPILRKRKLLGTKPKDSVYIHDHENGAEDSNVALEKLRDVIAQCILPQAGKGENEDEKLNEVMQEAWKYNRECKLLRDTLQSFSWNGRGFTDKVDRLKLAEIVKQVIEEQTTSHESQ

[4] = molecular target: T2, Son of sevenless homolog 1 (Homo sapiens) (UniProt Q07889); experiment: Stabilization of N-terminal His10-tagged wild-type recombinant human SOS1 catalytic domain (564 to 1049 residues) expressed in Escherichia coli assessed as change in melting temperature at 100 uM with heating from 25 to 85 degreeC by thermal shift assay
T2 sequence (whole entry): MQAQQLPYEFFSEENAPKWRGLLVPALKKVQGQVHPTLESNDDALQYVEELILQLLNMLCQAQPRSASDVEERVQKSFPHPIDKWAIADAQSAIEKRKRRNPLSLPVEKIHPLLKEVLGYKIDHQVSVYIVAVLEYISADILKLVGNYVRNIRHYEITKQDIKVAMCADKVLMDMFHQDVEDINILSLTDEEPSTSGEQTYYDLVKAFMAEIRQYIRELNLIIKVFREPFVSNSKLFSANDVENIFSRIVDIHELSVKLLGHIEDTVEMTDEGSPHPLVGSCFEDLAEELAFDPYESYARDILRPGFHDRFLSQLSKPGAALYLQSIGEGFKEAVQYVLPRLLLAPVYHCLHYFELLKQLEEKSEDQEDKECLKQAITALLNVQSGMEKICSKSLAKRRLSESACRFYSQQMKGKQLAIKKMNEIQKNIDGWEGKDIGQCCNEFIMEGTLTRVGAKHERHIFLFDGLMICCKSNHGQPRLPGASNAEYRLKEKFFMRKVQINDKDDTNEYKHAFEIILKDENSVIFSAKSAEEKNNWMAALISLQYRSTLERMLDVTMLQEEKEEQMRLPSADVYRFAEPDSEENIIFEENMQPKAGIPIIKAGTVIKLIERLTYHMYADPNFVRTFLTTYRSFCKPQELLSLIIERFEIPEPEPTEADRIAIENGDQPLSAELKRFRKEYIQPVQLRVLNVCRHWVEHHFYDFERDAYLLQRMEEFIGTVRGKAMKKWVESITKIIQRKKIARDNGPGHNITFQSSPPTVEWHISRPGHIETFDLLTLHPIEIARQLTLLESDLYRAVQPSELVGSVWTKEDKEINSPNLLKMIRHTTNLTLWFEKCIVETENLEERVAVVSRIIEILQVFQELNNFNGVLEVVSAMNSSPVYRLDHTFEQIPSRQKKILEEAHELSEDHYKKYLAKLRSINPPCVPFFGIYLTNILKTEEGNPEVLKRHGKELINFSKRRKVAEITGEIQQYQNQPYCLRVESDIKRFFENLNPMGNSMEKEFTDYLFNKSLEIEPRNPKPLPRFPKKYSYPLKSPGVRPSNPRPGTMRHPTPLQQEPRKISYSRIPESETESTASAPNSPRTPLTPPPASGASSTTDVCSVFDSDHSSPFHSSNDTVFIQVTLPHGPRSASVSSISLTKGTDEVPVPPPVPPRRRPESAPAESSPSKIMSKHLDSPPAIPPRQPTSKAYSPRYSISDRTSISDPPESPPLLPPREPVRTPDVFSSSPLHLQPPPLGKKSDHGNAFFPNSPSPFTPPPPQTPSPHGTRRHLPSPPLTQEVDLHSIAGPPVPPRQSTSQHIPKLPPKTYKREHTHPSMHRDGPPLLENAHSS

[5] = molecular target: T2, Son of sevenless homolog 1 (Homo sapiens); experiment: Binding affinity to N-terminal His10-tagged wild-type recombinant human SOS1 catalytic domain (564 to 1049 residues) expressed in Escherichia coli assessed as change in enthalpy by ITC analysis
Outline: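 SOS1cat was titrated into a solution of the test ligand. Integrated injection enthalpies were plotted against the protein-to-compound molar ratio and fitted to derive the thermodynamic binding parameters.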

Q: `COc1cc2nc(C)nc(N[C@H](C)c3cccc(-c4cn[nH]c4)c3)c2cc1OC` was tested. Which Activity [1] did it give?
A: 84%

Q: What about the Activity [2] of the same molecule?
A: 67%

Q: And the Activity [3]?
A: 85%

Q: How did the ΔTm [4] turn out when `COc1cc2ncnc(N[C@H](C)c3cccc4ccccc34)c2cc1OC` was run?
A: 2.5 °C

Q: And the deltaH [5]?
A: -59 kJ/mol

Q: And the Activity [1]?
A: 100%

Q: What about the Activity [2] of the same molecule?
A: 80%

Q: What about the Activity [3] of the same molecule?
A: 87%

Q: Which ΔTm [4] does the source give for `CNCc1ccccc1-c1csc([C@@H](C)Nc2nc(C)nc3cc(OC)c(OC)cc23)c1` [BAY-293] here?
A: 3.17 °C

Q: And the deltaH [5]?
A: -67.4 kJ/mol and -74.9 kJ/mol
